Data set [1] is described as follows: Solubility of compound in pH 6.8 Cl-free PBS buffer by shake-flask assay. The format is physicochemical. In a few lines: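 Shake-flask solubility measured in chloride-free PBS at pH 6.8.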
The target of another data set is Cytochrome P450 3A4 (Homo sapiens, UniProt P08684). Put plainly: Time dependent inhibition of CYP3A4 in human liver microsomes assessed as inactivation rate constant at 10 uM using midazolam as substrate incubated prior to substrate addition and measured after 6 mins in presence of NADPH. The format is ADME. The conditions noted are these: 0.1 h. An outline of the steps: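 Human liver microsomes (0.5 mg/mL) preincubated with test compound at 10 µM and 1 mM NADPH in phosphate buffer at 37 °C for 0, 5, 15 and 30 min. Mixture then diluted 20-fold and incubated with midazolam (20 µM) at 37 °C for 6 min to measure residual CYP3A4 activity. kobs taken as the initial rate of decline of activity versus preincubation time.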
Cytochrome P450 3A4, sequence (P08684 whole entry): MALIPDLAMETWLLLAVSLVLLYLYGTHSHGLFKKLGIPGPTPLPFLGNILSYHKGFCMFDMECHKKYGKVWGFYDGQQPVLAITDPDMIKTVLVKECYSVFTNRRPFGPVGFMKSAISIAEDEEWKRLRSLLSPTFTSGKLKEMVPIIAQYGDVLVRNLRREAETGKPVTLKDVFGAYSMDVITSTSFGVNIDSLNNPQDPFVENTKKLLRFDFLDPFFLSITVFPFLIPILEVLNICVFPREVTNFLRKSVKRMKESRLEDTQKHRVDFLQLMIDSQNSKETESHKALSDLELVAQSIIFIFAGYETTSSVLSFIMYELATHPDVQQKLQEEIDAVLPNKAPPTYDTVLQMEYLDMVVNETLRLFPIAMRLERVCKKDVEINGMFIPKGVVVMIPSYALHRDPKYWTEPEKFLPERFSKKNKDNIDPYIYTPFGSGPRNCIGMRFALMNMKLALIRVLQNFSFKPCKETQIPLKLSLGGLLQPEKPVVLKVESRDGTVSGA
A general note: Microsomes from liver hold many membrane-bound enzymes, among them those of drug oxidation.

Data set [2] can be described thus: Stimulation of BRAF-CRAF dimerization in human HCT116 cells measured after 2 hrs by NanoBit luciferase complementation assay. The format is cell-based. The settings on record: read-out: EC50.
Data set [3] relates to Serine/threonine-protein kinase B-raf (Homo sapiens), P15056 [V600E]. Put plainly: Binding affinity to human partial length BRAF V600E mutant (S429 to E741 residues) expressed in mammalian expression system at 1 uM by Kinomescan method relative to control.
Serine/threonine-protein kinase B-raf (Homo sapiens), P15056 [V600E], sequence (P15056 whole entry V600E, the tested form may be a part): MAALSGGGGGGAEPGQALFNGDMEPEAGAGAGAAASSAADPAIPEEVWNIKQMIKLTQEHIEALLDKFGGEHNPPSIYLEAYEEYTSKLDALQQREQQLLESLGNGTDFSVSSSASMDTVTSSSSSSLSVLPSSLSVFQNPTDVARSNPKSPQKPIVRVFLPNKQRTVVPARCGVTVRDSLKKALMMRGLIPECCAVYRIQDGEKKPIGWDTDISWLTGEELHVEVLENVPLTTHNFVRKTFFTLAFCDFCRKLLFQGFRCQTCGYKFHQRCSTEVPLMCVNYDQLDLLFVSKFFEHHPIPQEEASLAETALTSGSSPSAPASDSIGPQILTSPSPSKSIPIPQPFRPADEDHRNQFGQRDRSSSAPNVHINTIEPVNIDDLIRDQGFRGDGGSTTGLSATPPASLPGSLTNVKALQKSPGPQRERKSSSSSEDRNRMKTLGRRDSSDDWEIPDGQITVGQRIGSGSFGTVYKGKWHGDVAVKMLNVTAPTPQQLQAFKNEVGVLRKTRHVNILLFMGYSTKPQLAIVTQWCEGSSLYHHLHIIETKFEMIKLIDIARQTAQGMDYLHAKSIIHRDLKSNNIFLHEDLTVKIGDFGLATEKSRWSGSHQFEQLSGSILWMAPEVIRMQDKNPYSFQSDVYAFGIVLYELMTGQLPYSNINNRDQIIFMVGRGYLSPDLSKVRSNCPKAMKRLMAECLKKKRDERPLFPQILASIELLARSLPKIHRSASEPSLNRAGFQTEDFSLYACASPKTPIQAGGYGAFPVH
For data set [4], the target named is T1, RAF proto-oncogene serine/threonine-protein kinase (Homo sapiens, UniProt P04049). Put plainly: Binding affinity to wild-type human partial length CRAF (I330 to T640 residues) expressed in bacterial expression system at 1 uM by Kinomescan method relative to control.
T1 sequence (P04049 whole entry, the tested form may be a part): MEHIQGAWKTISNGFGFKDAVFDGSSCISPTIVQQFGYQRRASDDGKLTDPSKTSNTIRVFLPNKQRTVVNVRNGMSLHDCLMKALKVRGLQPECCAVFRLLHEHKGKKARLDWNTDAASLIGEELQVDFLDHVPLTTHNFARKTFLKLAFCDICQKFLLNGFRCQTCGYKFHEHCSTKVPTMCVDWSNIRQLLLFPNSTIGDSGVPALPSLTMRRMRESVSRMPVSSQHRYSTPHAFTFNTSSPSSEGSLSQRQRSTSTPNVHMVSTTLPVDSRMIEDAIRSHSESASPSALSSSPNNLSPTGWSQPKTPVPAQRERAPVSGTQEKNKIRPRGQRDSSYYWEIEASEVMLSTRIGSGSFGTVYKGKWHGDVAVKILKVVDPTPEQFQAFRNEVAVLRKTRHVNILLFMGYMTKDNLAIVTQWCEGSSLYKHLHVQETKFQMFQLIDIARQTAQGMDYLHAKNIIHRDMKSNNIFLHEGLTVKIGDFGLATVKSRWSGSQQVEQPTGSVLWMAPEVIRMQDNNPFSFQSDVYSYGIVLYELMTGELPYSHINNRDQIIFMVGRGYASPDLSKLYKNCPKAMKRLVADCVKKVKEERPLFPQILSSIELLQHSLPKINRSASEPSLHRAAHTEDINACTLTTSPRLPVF
Data set [5] has as its target Epithelial discoidin domain-containing receptor 1 (Homo sapiens) (UniProt Q08345). The data set is described as follows: Binding affinity to wild-type human partial length DDR1 (R565 to V876 residues) expressed in bacterial expression system at 1 uM by Kinomescan method relative to control. An outline of the steps: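 KINOMEscan competition binding panel of about 456 kinases, compound tested at 1 μM. Activity is given as % of control = [(test signal − positive control signal)/(negative control signal − positive control signal)] × 100.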

For data set [6], the target named is Serine/threonine-protein kinase B-raf (Homo sapiens, UniProt P15056). The data set is described as follows: Binding affinity to wild-type human partial length BRAF (S429 to E741 residues) expressed in mammalian expression system by Kinomescan method.
Serine/threonine-protein kinase B-raf, sequence (P15056 whole entry, the tested form may be a part): as the sequence (P15056 whole entry V600E, the tested form may be a part) above, with E600V counted along it
Data set [7] has as its target T1, RAF proto-oncogene serine/threonine-protein kinase. The data set is described as follows: Binding affinity to wild-type human partial length CRAF (I330 to T640 residues) expressed in bacterial expression system by Kinomescan method.
The target in data set [8] is T2, Discoidin domain-containing receptor 2 (Homo sapiens, UniProt Q16832).
T2 sequence (Q16832 whole entry): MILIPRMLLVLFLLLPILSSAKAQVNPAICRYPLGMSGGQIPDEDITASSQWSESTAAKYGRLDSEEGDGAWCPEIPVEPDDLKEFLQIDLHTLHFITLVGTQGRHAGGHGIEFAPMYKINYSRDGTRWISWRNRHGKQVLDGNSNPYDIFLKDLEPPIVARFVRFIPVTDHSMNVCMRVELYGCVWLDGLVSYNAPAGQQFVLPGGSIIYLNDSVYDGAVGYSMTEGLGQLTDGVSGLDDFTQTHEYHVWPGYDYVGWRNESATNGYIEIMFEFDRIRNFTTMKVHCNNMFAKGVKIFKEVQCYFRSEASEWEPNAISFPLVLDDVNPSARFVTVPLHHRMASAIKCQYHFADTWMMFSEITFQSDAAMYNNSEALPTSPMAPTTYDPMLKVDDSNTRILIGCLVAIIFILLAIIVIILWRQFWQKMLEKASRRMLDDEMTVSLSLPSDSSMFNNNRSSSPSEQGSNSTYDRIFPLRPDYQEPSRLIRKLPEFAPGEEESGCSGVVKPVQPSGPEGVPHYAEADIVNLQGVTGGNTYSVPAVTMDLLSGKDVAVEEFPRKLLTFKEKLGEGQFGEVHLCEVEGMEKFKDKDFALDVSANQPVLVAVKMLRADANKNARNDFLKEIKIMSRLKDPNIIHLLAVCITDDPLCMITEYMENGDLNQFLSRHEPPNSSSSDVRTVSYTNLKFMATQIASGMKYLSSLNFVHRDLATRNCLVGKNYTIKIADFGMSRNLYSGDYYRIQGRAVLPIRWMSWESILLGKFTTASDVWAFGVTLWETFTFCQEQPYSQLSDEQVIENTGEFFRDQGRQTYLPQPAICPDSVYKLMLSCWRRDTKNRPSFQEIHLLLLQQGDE
The data set is described as follows: Binding affinity to wild-type human partial length DDR2 (V555 to E855 residues) expressed in mammalian expression system by Kinomescan method.

Data set [9] can be described thus: Cmax in rat at 4 mg/kg, po. The conditions noted are these: in vivo. The format is ADME, organism-based. Further details: dose 4 mg/kg, route oral.
Data set [10] is described as follows: AUC (infinity) in mouse at 4 mg/kg, po. The format is ADME, organism-based. Further details: dose 4 mg/kg, route oral, time infinity. The settings on record: in vivo.
Data set [11] in a line: AUC (infinity) in dog at 0.4 mg/kg, po. The format is ADME, organism-based, Canis lupus familiaris. Further details: dose 0.4 mg/kg, time infinity, route oral. The settings on record: in vivo.
Data set [12] is described as follows: Clearance in dog at 0.2 mg/kg, iv or 0.4 mg/kg, po. The conditions noted are these: in vivo. The format is ADME, organism-based, Canis lupus familiaris.
Data set [13] can be described thus: Toxicity in human Calu6 cells harboring KRAS Q61K mutant xenografted nude rat assessed as change in body weight at 15 to 150 mg/kg, po administered daily for 18 days starting from day 13 post tumor implantation and measured during compound dosing. The format is organism-based. The conditions noted are these: in vivo, 432 h. In a few lines: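 Nude rats bearing Calu-6 (KRAS Q61K) NSCLC xenografts were dosed orally once daily with vehicle or 15, 35, 75 or 150 mg/kg. Dosing ran from day 13 after implantation until day 31. Body weight was tracked and expressed as percent change from initial for each treatment group versus the vehicle control.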
(In general: A xenograft is tissue or cells of one species grown in another, often human tumour cells in immunodeficient mice.)

Data set [14] is described as follows: Tmax in nude rat xenografted with human Calu6 cells harboring KRAS Q61K mutant at 35 mg/kg, po administered daily for 18 days starting from day 13 post tumor implantation and measured on day 31. The format is ADME, organism-based. The conditions noted are these: in vivo. An outline of the steps:
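Calu-6 xenograft nude rats were dosed orally once daily at 15, 35, 75 or 150 mg/kg from day 13 after implantation to day 31. Plasma was collected after the last dose on day 31, drug concentrations were measured, and PK parameters including AUC were calculated for each dose.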

Data set [15] is described as follows: AUC (0 to 24 hrs) in nude rat xenografted with human Calu6 cells harboring KRAS Q61K mutant at 75 mg/kg, po administered daily for 18 days starting from day 13 post tumor implantation and measured on day 31. The format is ADME, organism-based. The conditions noted are these: in vivo. Further details: time < 24 hr, dose 75 mg/kg, route oral. An outline of the steps:
(§1)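 Nude rats carrying Calu-6 (KRAS Q61K) NSCLC xenografts were dosed p.o. once daily at 15, 35, 75 or 150 mg/kg from day 13 to day 31 after implant. Plasma was collected after the last dose and drug concentration was measured. AUC and Cmax were calculated per dose on day 31.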

Data set [16] can be described thus: AUC (0 to 24 hrs) in nude rat xenografted with human Calu6 cells harboring KRAS Q61K mutant at 150 mg/kg, po administered daily for 18 days starting from day 13 post tumor implantation and measured on day 31. The format is ADME, organism-based. Further details: dose 150 mg/kg, time < 24 hr, route oral. The conditions noted are these: in vivo. An outline of the steps:
as §1

A short description of data set [17]: Lipophilicity, log P of the compound at pH 6.5. The settings on record: buffer. The format is physicochemical.
Data set [18] can be described thus: Stability of the compound in human plasma assessed as parent compound remaining measured after 3 hrs. The format is ADME, cell-free. The settings on record: read-out: Stability. In a few lines: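 Compound incubated in human plasma for 3 h; stability expressed as percent remaining intact.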

Each structure is given as a SMILES string. ≈ marks a conversion by molar mass, not a printed value.

Epithelial discoidin domain-containing receptor 1 (Homo sapiens), sequence (Q08345 whole entry, the tested form may be a part): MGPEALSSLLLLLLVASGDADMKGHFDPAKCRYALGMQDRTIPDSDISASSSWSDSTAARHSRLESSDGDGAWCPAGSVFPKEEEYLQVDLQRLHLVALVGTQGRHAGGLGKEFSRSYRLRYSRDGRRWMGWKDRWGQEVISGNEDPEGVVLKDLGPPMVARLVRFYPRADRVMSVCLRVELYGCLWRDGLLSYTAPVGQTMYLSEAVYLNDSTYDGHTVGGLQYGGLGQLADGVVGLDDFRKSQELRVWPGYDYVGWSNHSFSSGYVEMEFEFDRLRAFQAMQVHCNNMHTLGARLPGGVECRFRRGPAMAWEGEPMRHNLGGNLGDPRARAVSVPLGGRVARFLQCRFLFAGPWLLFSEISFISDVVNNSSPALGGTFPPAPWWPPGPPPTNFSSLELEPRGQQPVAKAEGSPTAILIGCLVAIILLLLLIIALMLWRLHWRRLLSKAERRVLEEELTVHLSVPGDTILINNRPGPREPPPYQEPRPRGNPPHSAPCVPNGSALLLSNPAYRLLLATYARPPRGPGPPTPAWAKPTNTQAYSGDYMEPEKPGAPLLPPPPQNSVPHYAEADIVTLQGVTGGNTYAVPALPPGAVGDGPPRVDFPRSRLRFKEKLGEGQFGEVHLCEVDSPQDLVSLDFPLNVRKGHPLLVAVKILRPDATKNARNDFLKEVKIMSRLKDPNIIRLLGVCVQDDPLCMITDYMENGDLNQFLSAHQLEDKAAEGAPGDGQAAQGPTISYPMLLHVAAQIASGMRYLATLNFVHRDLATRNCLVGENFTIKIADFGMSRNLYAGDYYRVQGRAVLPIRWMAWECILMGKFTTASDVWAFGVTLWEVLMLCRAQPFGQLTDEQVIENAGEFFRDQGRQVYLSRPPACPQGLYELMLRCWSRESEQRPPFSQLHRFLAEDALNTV

One may read the solubility (thermodynamic) as solubility found after equilibrating the solid with the medium. Usually EC50 stands for the concentration needed to bring the measured effect to its halfway point. One may read the Kd as a measure of binding affinity in units of concentration. As usually defined, the Cmax is the maximum level reached in the sampled fluid or tissue. One may read the AUC(0-inf) as total exposure, with the tail of the curve extrapolated. The low end stands for less exposure, the high end for more exposure. Usually Tmax stands for the time from dosing to the highest level. Broadly, the AUC is concentration integrated over time. The low end stands for less exposure, the high end for more exposure. Broadly, the logD is the decadic logarithm of the distribution of all forms, ionised or not, between an organic phase and buffer at a given pH. Higher therefore signals a more lipophilic compound. In turn, `Cc1ccc(NC(=O)c2ccnc(C(F)(F)F)c2)cc1-c1cc(OCCO)nc(N2CCOCC2)c1` [NAPORAFENIB] yielded a solubility (thermodynamic) in [1] of 20 µM (≈ 10 µg/mL). At Cytochrome P450 3A4, the K turned out to be 0.01 min⁻¹. In addition, the EC50 in [2] worked out at 160 nM. Further, the Activity was over 98% in data set [3], over 98% in data set [4], over 99% in data set [5] and “Non-Toxic” in data set [13]. Moreover, the Kd in data set [6] stood at 1.3 nM; in [7], 3.6 nM; in [8] it was 10 nM. In addition, the peak level in [9] (Cmax) was 500 nM. The values for the total exposure AUC(0-inf) in [10] and in data set [11] were 4.3 µM·h and 3.1 µM·h, respectively. This compound also came in with a clearance in data set [12] of 3.5 mL/min/kg. Also, the time to peak (Tmax) in [14] is 3 h. Besides, the AUC at 24 h in data set [15] stood at 105 µM·h; in [16], 217 µM·h. For the same compound, the logD in data set [17] was over 3. The remaining at 3 h in [18] is over 90%.

Source of the values: ChEMBL document CHEMBL4342410, “Design and Discovery of N-(3-(2-(2-Hydroxyethoxy)-6-morpholinopyridin-4-yl)-4-methylphenyl)-2-(trifluoromethyl)isonicotinamide, a Selective, Efficacious, and Well-Tolerated RAF Inhibitor Targeting RAS Mutant Cancers: The Path to the Clinic” (J Med Chem, 2020).
